According to ChEMBL document CHEMBL1155235 (Eur J Med Chem, 2009):
Activity calls are given as the source filed them. The calls are words filed in the database; no cut-off is given here.

Legend:
[1] = molecular target: Cannabinoid receptor 1 (Mus musculus) (UniProt P47746); assay: Agonist activity at CB1 receptor in CD1 mouse vas deferens assessed as inhibition of electrically-evoked contraction at 0.01 to 1 nM after 15 mins; assay type: functional, tissue-based
Method in brief: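 Vasa deferentia from male CD-1 mice (25–30 g) cycled through 5 min stimulation (15 pulses per min, 70 V, 15 Hz, 2 ms) and 10 min rest, with isometric force recorded. Doses were added stepwise at 15 min intervals, and Krebs was replaced before each dose. Inhibition was read 15 min after each dose against the last pre-agonist contraction (100%). One curve was built per tissue.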

[2] = molecular target: T1, Fatty-acid amide hydrolase 1 (Rattus norvegicus) (UniProt P97612); assay: Inhibition of FAAH in rat brain homogenates assessed as membrane bound [3H]anandamide level at 1 uM relative to control; assay type: tissue-based; parameters: scale not given: the % may be the effect or the level left
T1 sequence (whole entry): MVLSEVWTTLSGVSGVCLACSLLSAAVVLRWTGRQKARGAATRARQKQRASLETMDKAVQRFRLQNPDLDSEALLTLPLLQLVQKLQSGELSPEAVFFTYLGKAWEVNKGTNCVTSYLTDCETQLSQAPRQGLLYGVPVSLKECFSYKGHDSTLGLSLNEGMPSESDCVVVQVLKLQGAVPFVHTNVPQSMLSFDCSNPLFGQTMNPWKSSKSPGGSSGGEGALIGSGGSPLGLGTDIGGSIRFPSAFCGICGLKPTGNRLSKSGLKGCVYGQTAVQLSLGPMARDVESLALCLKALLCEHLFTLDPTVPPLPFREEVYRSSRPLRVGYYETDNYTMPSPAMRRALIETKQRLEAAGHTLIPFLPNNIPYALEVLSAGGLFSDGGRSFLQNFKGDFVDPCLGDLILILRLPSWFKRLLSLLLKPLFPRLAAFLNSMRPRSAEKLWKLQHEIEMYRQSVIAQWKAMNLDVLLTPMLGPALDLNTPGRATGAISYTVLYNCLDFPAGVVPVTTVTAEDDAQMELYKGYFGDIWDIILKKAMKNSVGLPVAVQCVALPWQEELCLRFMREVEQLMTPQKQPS
Method in brief: (§1)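 Brain membrane FAAH. Tissue was homogenized in 50 mM Tris pH 8 with 0.32 M sucrose, spun at 1000g for 5 min, and the supernatant spun at 45,000g for 30 min. The pellet was solubilized in Tris at 0–4 °C, protein measured by Bradford, and samples stored at −70 °C. Substrate was arachidonyl-[1-3H]-ethanolamide, and [3H]ethanolamine was counted in the aqueous phase after chloroform extraction. Conditions were linear in time and protein; activity is given as % of control at 10^-6 and 10^-7 M.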

[3] = molecular target: T1, Fatty-acid amide hydrolase 1 (Rattus norvegicus); assay: Inhibition of FAAH in rat brain homogenates assessed as membrane bound [3H]anandamide level at 0.1 uM relative to control; assay type: tissue-based; parameters: scale not given: the % may be the effect or the level left; method in brief: as §1
Cannabinoid receptor 1 [4] = molecular target: T2, Cannabinoid receptor 1 (Rattus norvegicus, UniProt P20272); assay: Displacement of [3H]SR141716A from CB1 receptor in rat cerebellar membrane after 90 mins by scintillation counting; assay type: cell membranes, Cerebellum
Method in brief: (§2)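 Compounds were dissolved in DMSO, then diluted in 20 mM HEPES pH 7.4 with 1 mM MgCl2 and 0.5% fatty-acid-free BSA. Incubation was 30 °C for 90 min, stopped with ice-cold buffer and filtered on GF/C. Ki was derived by Cheng–Prusoff using fixed, independently measured Kd.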

Cannabinoid receptor 1 [5] = molecular target: T2, Cannabinoid receptor 1; assay: Displacement of [3H]WIN-55212-2 from CB1 receptor in rat cerebellar membrane after 90 mins by scintillation counting; assay type: cell membranes, Cerebellum
Method in brief: as §2, with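 “Cerebellar membranes incubated in triplicate with radioligand ([3H]SR141716A 0.4 nM; [3H]WIN-55212-2 1 nM) and compound at 10^-5 to 10^-12 M final. Compounds” for “Compounds”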

[6] = molecular target: T3, Cannabinoid receptor 2 (Rattus norvegicus) (UniProt Q9QZN9); assay: Displacement of [3H]WIN-55212-2 from CB2 receptor in rat cerebellar membrane at 10 uM after 90 mins by scintillation counting; assay type: cell membranes; settings: Cerebellum
T3 sequence (whole entry): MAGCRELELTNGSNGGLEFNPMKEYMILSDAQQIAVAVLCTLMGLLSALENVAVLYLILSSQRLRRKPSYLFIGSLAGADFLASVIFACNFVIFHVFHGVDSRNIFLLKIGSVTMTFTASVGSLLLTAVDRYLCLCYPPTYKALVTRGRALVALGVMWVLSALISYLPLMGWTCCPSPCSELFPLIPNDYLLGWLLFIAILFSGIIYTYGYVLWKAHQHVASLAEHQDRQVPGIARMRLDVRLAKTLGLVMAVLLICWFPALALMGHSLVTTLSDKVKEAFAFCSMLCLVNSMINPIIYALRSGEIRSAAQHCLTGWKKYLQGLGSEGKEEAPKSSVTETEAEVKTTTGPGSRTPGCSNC

[7] = molecular target: T3, Cannabinoid receptor 2 (Rattus norvegicus); assay: Displacement of [3H]WIN-55212-2 from CB2 receptor in rat cerebellar membrane at 0.001 nM after 90 mins by scintillation counting; assay type: cell membranes; settings: Cerebellum

Cannabinoid receptor 1 (Mus musculus), sequence (P47746 whole entry): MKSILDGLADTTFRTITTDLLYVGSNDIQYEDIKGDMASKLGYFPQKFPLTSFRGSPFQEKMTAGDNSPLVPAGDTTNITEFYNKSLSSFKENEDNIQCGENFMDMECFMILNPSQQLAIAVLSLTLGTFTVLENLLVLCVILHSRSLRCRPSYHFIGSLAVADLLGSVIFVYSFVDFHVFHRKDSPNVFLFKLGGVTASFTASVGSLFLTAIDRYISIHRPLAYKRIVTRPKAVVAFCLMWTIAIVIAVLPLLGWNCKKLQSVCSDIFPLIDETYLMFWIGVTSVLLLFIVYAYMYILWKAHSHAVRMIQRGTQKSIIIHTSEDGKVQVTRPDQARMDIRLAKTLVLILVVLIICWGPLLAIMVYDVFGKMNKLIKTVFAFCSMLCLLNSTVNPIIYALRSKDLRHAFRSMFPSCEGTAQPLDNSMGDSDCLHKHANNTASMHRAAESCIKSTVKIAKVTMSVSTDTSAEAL
T2 sequence (P20272 whole entry): as the sequence (P47746 whole entry) above, with D95E counted along it

Structure (SMILES)	inhibition [1]	Activity [2] [%]	Activity [3] [%]	Ki (Cannabinoid receptor 1 [4]) [µM]	Ki (Cannabinoid receptor 1 [5]) [µM]	Activity [6]	Activity [7]
CC(NS(N)(=O)=O)C12CC3CC(CC(C3)C1)C2 (configuration not stated)	inactive	–	–	–	–	–	–
CCCCCCCCCCCCCCNS(N)(=O)=O	–	109	109	–	–	–	–
CCCCCCCC/C=C\CCCCCCCCNS(=O)(=O)NCCC	inactive	96.5	101	> 10	–	–	–
CCCCC/C=C\C/C=C\C/C=C\C/C=C\CCCCNS(=O)(=O)NCCC	inactive	–	–	2.34	–	–	–
CCCNS(=O)(=O)NC12CC3CC(CC(C3)C1)C2	inactive	92.6	90.4	8.58	4.23	inactive	inactive
NS(=O)(=O)NC1C2CC3CC(C2)CC1C3 (configuration not stated)	inactive	–	–	–	–	–	–
CCCCC/C=C\C/C=C\CCCCCCCCNS(=O)(=O)NCCC	inactive	–	–	7.19	–	–	–
CCCCC/C=C\C/C=C\CCCCCCCCNS(N)(=O)=O	inactive	–	–	6.41	–	–	–
CCCCCCCC/C=C\CCCCCCCCNS(N)(=O)=O	inactive	102	100	1.89	–	–	–
CCCCCCCCCCCCCCCCCCNS(=O)(=O)NCCC	inactive	110	109	9.1	> 10	inactive	inactive
CCCCC/C=C\C/C=C\C/C=C\C/C=C\CCCCNS(N)(=O)=O	inactive	–	–	4.01	–	–	–
CCCNS(=O)(=O)NC1C2CC3CC(C2)CC1C3 (configuration not stated)	inactive	–	–	6.67	> 10	inactive	inactive
CCCCCCCCCCCCNS(N)(=O)=O	–	99.3	108	–	–	–	–
CCCCCCCCCCCCCCCCCCNS(N)(=O)=O	inactive	99.4	106	> 10	–	–	–
CCCNS(=O)(=O)NC(C)C12CC3CC(CC(C3)C1)C2 (configuration not stated)	inactive	–	–	> 10	> 100	inactive	inactive
CCCCCCCCCCCCCCCCNS(N)(=O)=O	–	103	114	–	–	–	–
